In ChEMBL document CHEMBL4680241, “Structure-activity relationships of triazole-benzodioxine inhibitors of cathepsin X” (Eur J Med Chem, 2020):
The source made the active and inactive calls. No cut-off for these calls is given here.

Legend:
[1] = biological target: T1, Cathepsin Z (Homo sapiens, UniProt Q9UBR2); assay: Inhibition of human cathepsin X expressed in Pichia pastoris assessed as residual activity at 50 uM using Abz-FEK(Dnp)-OH as substrate incubated for 30 to 45 mins by fluorescence assay relative to control; details: time 30-45 min
Procedure, shortened: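 Substrate was Abz-FEK(Dnp)-OH at 3.25 µM final, compound at 50 µM final. Fluorescence (ex 320/em 420 nm) was followed continuously for 30-45 min at 37 °C. Activity was taken from rates relative to no-compound velocity. Two experiments in duplicate.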

[2] = biological target: T1, Cathepsin Z; assay: Inhibition of human cathepsin X expressed in Pichia pastoris assessed as residual activity using Abz-FEK(Dnp)-OH as substrate incubated for 30 to 45 mins by fluorescence assay
[3] = test system: PC-3; assay: Cytotoxicity against human PC-3 cells assessed as reduction in cell viability at 20 uM after 24 to 48 hrs by MTS assay; assay type: functional, cell-based; details: time 24-48 hrs
Procedure, shortened: (§1)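 PC-3 cells seeded at 6.5×10^4 cells/mL in Advanced DMEM/F-12 with 10% FBS and exposed to compound at 10 or 20 µM for 24 h or 48 h. Means ± SD of three independent assays, each in triplicate.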

[4] = test system: PC-3; assay: Antimigratory activity against human PC-3 cells at 20 uM up to 72 hrs by xCELLigence based RTCA analysis; assay type: functional, cell-based; details: time hrs <=72
Procedure, shortened: (§2)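 PC-3 cells grown in Advanced DMEM/F-12 (1:1) with 10% FBS, L-glutamine and penicillin/streptomycin. Fibronectin-coated (10 μg/mL) xCELLigence CIM plates held 2 × 10⁴ cells per well. Compound at 10 or 20 μM was added to complete medium (lower chamber) or serum-free medium (upper chamber), with 0.1% DMSO as control. Cell index was read every 15 min for 72 h. Migration was taken as the slope of the curve over a selected interval, normalized to DMSO-treated cells. Means ± SD, two independent assays in duplicate or triplicate.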

[5] = test system: PC-3; assay: Cytotoxicity against human PC-3 cells assessed as reduction in cell viability at 10 uM after 24 to 48 hrs by MTS assay; assay type: functional, cell-based; details: time 24-48 hrs; procedure, shortened: as §1
[6] = biological target: T2, Cathepsin S (Homo sapiens, UniProt P25774); assay: Inhibition of human cathepsin S expressed in Pichia pastoris using Z-VVR-AMC as substrate by fluorescence assay
Procedure, shortened: (§3)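 Cathepsin S expressed in P. pastoris, assayed in 100 mM phosphate buffer pH 6.5 containing 5 mM cysteine, 1.5 mM EDTA and 0.1% PEG 8000 after 5 min activation at 37 °C. Substrate was fluorogenic Z-VVR-AMC.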
Target sequence in this assay (P25774 whole entry): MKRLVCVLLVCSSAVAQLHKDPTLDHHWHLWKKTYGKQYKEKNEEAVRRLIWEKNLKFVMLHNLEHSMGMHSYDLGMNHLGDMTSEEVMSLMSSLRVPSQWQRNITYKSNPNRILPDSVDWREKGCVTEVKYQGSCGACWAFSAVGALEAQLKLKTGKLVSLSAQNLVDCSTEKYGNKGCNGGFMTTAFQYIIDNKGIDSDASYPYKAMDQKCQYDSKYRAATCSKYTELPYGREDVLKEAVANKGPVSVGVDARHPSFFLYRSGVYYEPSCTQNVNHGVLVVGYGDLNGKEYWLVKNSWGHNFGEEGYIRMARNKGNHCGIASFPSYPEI

[7] = biological target: T2, Cathepsin S; assay: Inhibition of human cathepsin S expressed in Pichia pastoris at 100 uM using Z-VVR-AMC as substrate by fluorescence assay relative to control; procedure, shortened: as §3
Target sequence in this assay (P25774 115-331 limits assumed): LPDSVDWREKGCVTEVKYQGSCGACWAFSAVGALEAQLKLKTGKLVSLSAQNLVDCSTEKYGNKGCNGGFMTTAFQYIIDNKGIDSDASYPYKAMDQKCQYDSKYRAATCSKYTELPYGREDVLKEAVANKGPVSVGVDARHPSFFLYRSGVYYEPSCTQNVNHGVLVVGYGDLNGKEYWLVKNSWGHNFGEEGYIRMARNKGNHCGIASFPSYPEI

[8] = biological target: Cathepsin B (Homo sapiens) (UniProt P07858); assay: Inhibition of human cathepsin B expressed in Escherichia coli at 100 uM using Abz-GIVRAK(Dnp)-OH as substrate by fluorescence assay relative to control
Procedure, shortened: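 Cathepsin B exopeptidase activity: recombinant enzyme from E. coli in 60 mM acetate buffer pH 5.0 with 5 mM cysteine, 1.5 mM EDTA and 0.1% PEG 8000, activated 5 min at 37 °C. Fluorogenic substrate Abz-GIVRAK(Dnp)-OH.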

[9] = biological target: Procathepsin L (Homo sapiens) (UniProt P07711); assay: Inhibition of human cathepsin L expressed in Escherichia coli at 100 uM using Z-FR-AMC as substrate by fluorescence assay relative to control
[10] = test system: PC-3; assay: Antimigratory activity against human PC-3 cells at 10 uM up to 72 hrs by xCELLigence based RTCA analysis relative to control; assay type: functional; details: dose 20 µM; time hrs <=72; in the assay text read “at 20 uM” for “at 10 uM”; procedure, shortened: as §2

T1 sequence (Q9UBR2 whole entry): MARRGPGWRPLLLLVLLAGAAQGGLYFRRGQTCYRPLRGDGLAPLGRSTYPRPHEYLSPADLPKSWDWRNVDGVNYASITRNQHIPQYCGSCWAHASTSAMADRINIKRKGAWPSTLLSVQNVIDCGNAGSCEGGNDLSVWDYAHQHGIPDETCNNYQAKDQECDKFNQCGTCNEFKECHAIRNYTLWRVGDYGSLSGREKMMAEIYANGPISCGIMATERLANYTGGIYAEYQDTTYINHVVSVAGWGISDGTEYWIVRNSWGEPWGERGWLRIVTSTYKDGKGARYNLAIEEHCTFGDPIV
Chain of Procathepsin L (Homo sapiens) (P07711 114-333 limits assumed): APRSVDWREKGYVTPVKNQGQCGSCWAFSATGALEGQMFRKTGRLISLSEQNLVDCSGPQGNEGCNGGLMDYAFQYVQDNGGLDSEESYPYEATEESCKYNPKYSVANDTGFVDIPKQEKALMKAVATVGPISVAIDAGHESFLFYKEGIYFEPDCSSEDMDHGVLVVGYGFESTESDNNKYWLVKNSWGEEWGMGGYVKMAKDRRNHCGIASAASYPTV

Activity [1] [%] | Structure (SMILES) | other results
23 | O=C(CSc1nnc[nH]1)c1ccc2c(c1)OCCO2 | –
60 | CCOC(=O)COc1ccc(C(=O)CSc2nncn2C(C)C)cc1 | –
28 | Cc1n[nH]c(SCC(=O)c2ccc3c(c2)OCCO3)n1 | –
71 | O=C(COc1nnc[nH]1)c1ccc2c(c1)OCCO2 | –
92 | CC(C)n1cnnc1SCC(=O)c1ccc(C#N)cc1 | –
17 | O=C(CSc1ncc[nH]1)c1ccc2c(c1)OCCO2 | IC50 [2]: 13.6 µM; Activity [3]: inactive
27 | CC(C)n1cnnc1SCC(=O)c1c[nH]c2ccccc12 | –
43 | O=C(CSc1nc(C2CCCCC2)nn1C(=O)C1CCCCC1)c1ccc2c(c1)OCCO2 | –
22 | O=C(CSc1nncn1-c1cccnc1)c1ccc2c(c1)OCCO2 | –
36 | Cn1nnnc1SCC(=O)c1ccc2c(c1)OCCO2 | –
63 | CC(C)Oc1ccc(C(=O)CSc2nncn2C(C)C)cc1 | –
48 | O=C(CSc1ccccc1)c1ccc2c(c1)OCCO2 | –
39 | O=C(CSc1cccs1)c1ccc2c(c1)OCCO2 | –
24 | CC(C)n1cnnc1SCC(=O)c1ccc2c(c1)OCO2 | –
33 | O=C(CSc1nc(-c2ccncc2)n[nH]1)c1ccc2c(c1)OCCO2 | –
77 | CC(C)n1cnnc1SCC(=O)c1ccc(Br)cc1 | –
62 | Cc1[nH]c2ccccc2c1C(=O)CSc1nncn1C(C)C | –
30 | O=C(CSc1nc(C2CCCCC2)n[nH]1)c1ccc2c(c1)OCCO2 | –
69 | CC(C)n1cnnc1SCC(=O)c1ccc(OCC#N)cc1 | –
90 | CC(C)n1cnnc1SCC(N)c1ccc2c(c1)OCCO2 (configuration not stated) | –
55 | CN(C)c1ccc(-n2cnnc2SCC(=O)c2ccc3c(c2)OCCO3)cc1 | –

Activity [1] [%] | Structure (SMILES) | other results
73 | COc1cccc(C(=O)CSc2nncn2C(C)C)c1 | –
24 | CCn1cnnc1SCC(=O)c1ccc2c(c1)OCCO2 | –
98 | CC(C)n1cnnc1SCC(O)c1ccc2c(c1)OCCO2 (configuration not stated) | –
41 | CC(C)n1cnnc1SCC(=O)c1ccc(N(C)C)cc1 | –
17 | Cn1cnnc1SCC(=O)c1ccc2c(c1)OCCO2 | Activity [4]: inactive; IC50 [2]: 11.8 µM; Activity [3]: inactive
15 | Cn1ccnc1SCC(=O)c1ccc2c(c1)OCCO2 | Activity [5]: inactive; IC50 [2]: 9.54 µM; Activity [3]: inactive
73 | CC(C)n1cnnc1SCC(=O)c1ccc(O)cc1 | –
100 | CC(C)n1cnnc1SCC(=O)c1ccccc1 | –
80 | CC(C)n1cnnc1SCC(=O)C(C)(C)C | –
85 | CC(C)n1cnnc1SCC(=O)c1ccc(OCC(=O)O)cc1 | –
90 | CO/N=C(\CSc1nncn1C(C)C)c1ccc2c(c1)OCCO2 | –
22 | O=C(CSc1nccs1)c1ccc2c(c1)OCCO2 | –
35 | NC(=O)c1ccc(-n2cnnc2SCC(=O)c2ccc3c(c2)OCCO3)cc1 | –
75 | Cc1ccc(C(=O)CSc2nncn2C(C)C)cc1 | –
12 | N#CCn1ccnc1SCC(=O)c1ccc2c(c1)OCCO2 | IC50 [6]: 241 µM; inhibition [7]: 30%; IC50 [2]: 7.13 µM; Activity [3]: inactive; inhibition [8]: 30%; inhibition [9]: 30%; Activity [10]: 21%
37 | O=C(CSc1nc(-c2ccccc2)n[nH]1)c1ccc2c(c1)OCCO2 | –
15 | CC(C)n1cnnc1SCC(=O)c1ccc2c(c1)OCCO2 | IC50 [2]: 11.5 µM; Activity [3]: inactive
100 | CC(C)n1cnnc1SCC(=O)c1cccc([N+](=O)[O-])c1 | –
20 | N#Cc1ccc(-n2cnnc2SCC(=O)c2ccc3c(c2)OCCO3)cc1 | Activity [5]: inactive; IC50 [2]: 12.4 µM; Activity [3]: Active
66 | COc1ccc(C(=O)CSc2nncn2C(C)C)cc1 | –
49 | COc1ccccc1C(=O)CSc1nncn1C(C)C | –
